From ChEMBL document CHEMBL1147746, “Structure-activity relationship studies of novel benzophenones leading to the discovery of a potent, next generation HIV nonnucleoside reverse transcriptase inhibitor” (J Med Chem, 2006) come the findings set out here.

Type in all cases: functional, organism-based
The subject of assay [1] is Human immunodeficiency virus 1. The assay is described as follows: Antiviral activity against HIV1 V106A mutant using HeLa MAGI assay. Particulars: Human immunodeficiency virus 1, V106A. The gist of the method:
(§1)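 HeLa CD4-LTR-β-gal cells infected with isogenic recombinant HIV-1 built on the HxB2 backbone and carrying the RT mutation (K103N, V106A or Y181C). Infection was read by a chemiluminescent β-galactosidase signal 3 days after infection. The IC50 is the concentration giving 50% inhibition of the signal relative to untreated controls. Cytotoxicity was run in parallel by CellTiter96; highest concentration mostly 0.5 µM.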

Assay [2] deals with Human immunodeficiency virus 1. Briefly: Antiviral activity against HIV1 Y181C mutant using HeLa MAGI assay. Particulars: Human immunodeficiency virus 1, Y181C. A digest of the protocol: as §1
The test system of assay [3] is Human immunodeficiency virus 1. The assay is described as follows: Antiviral activity against HIV1 K103N mutant using HeLa MAGI assay. Particulars: Human immunodeficiency virus 1, K103N. A digest of the protocol: as §1
Assay [4] deals with Human immunodeficiency virus 1. The assay is described as follows: Antiviral activity against HIV1 3B in MT4 cells. Particulars: Human immunodeficiency virus 1, 3B. The gist of the method: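 MT4 T-cell line infected with HIV-1 IIIB (from H9/HTLV-IIIB supernatants) at 100× the inoculum giving 50% growth reduction; incubated 5 days with a range of compound concentrations. Virus cytopathic effect read by MTS staining; IC50 taken as mean of one triplicate experiment. Cytotoxicity measured in parallel on uninfected cells.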

Assay [5] deals with Human immunodeficiency virus 1. The assay is described as follows: Antiviral activity against HIV1 HxB2 using HeLa MAGI assay. Particulars: Human immunodeficiency virus 1, HxB2. A digest of the protocol: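 HeLa CD4-LTR-β-gal cells infected with HxB2 (from molecular clone pHxB2-D) or isogenic RT mutants; HIV-LTR-driven β-galactosidase quantified with chemiluminescent substrate 3 days post-infection. IC50 is the concentration inhibiting 50% of signal relative to untreated controls. Cytotoxicity measured in parallel by CellTiter96.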

Molecules are shown by their SMILES.

Regarding `Cc1cc(C#N)cc(C(=O)c2cc(Cl)ccc2OCC(=O)Nc2ccc(S(N)(=O)=O)nc2C)c1`, the IC50 (commonly the concentration that gives 50% inhibition) in assay [1] amounted to 3 nM; in assay [2], 4 nM; in assay [3], 6 nM.

Turning to `Cc1cc(NCCCN2CCCC2)ccc1NC(=O)COc1ccc(Cl)cc1C(=O)c1cc(F)cc(F)c1`, the 50% inhibitory concentration (IC50) in assay [4] stood at 18 nM; in assay [3], 109 nM.

As for `Cc1cc(N2CC[S+]([O-])CC2)ccc1NC(=O)COc1ccc(Cl)cc1C(=O)c1ccccc1C#N`, the IC50 was found to be 2000 nM in assay [1], 700 nM in assay [2] and 155 nM in assay [3].

In the case of `Cc1cc(S(N)(=O)=O)ccc1NC(=O)COc1ccc(Cl)cc1C(=O)c1cc(C#N)cc(C(F)(F)F)c1`, the IC50 in assay [1] came to 5.6 nM; in assay [2], 2 nM; in assay [3], 1.1 nM.

Turning to `CCN(CC)CCCNc1ccc(NC(=O)COc2ccc(Cl)cc2C(=O)c2cc(F)cc(F)c2)c(C)c1`, the half-inhibitory concentration (IC50) turned out to be 41 nM in assay [4] and 96 nM in assay [3].

The compound `Cc1cc(C#N)cc(C(=O)c2cc(Cl)ccc2OCC(=O)Nc2ncc(S(N)(=O)=O)cc2C)c1` registered an IC50 in assay [3] of 93 nM.

Regarding `Cc1cc(C)cc(C(=O)c2cc(Cl)ccc2OCC(=O)Nc2ccc(S(N)(=O)=O)cc2C)c1`, the values for the concentration for half-maximal inhibition (IC50) in assay [1], in assay [2] and in assay [3] were 4.2 nM, 3 nM and 3.3 nM, respectively.

Consider `Cc1cc(S(N)(=O)=O)ncc1NC(=O)COc1ccc(Cl)cc1C(=O)c1cc(Cl)cc(C#N)c1`, for which the values for the IC50 in assay [1], in assay [2] and in assay [3] were 10 nM, 2 nM and 5 nM, respectively.

Turning to `Cc1cc(OCCCS(N)(=O)=O)ccc1NC(=O)COc1ccc(Cl)cc1C(=O)c1cc(F)cc(C(F)(F)F)c1`, the half-inhibitory concentration (IC50) in assay [4] worked out at 7 nM; in assay [5], 3 nM; in assay [2], 6 nM; in assay [3] it was 4 nM.

As to `Cc1cc(S(N)(=O)=O)ccc1NC(=O)COc1ccc(Cl)cc1C(=O)c1cccc(C#N)c1`, the 50% inhibitory concentration (IC50) in assay [1] turned out to be 30 nM; in assay [2], 1.5 nM; in assay [3], 1.5 nM.

Take `Cc1cc(C#N)cc(C(=O)c2cc(Cl)ccc2OCC(=O)Nc2cnc(S(N)(=O)=O)cc2C)c1`: the half-inhibitory concentration (IC50) is 2 nM in assay [1], 4 nM in assay [2] and 7 nM in assay [3].

With `Cc1cc(S(N)(=O)=O)ccc1NC(=O)COc1ccc(Cl)cc1C(=O)c1cc(N)cc(C#N)c1`, the IC50 stood at 18 nM in assay [1], 450 nM in assay [2] and 140 nM in assay [3].

For the compound `Cc1cc(N2CC[S+]([O-])CC2)ccc1NC(=O)COc1ccc(Cl)cc1C(=O)c1cccc(C#N)c1`, the IC50 in assay [2] came to 6 nM; in assay [3] it was 5 nM.

In the case of `O=C(COc1ccc(Cl)cc1C(=O)c1cc(F)cc(F)c1)Nc1ccc(Cl)nc1`, the IC50 in assay [3] is 67 nM.

As for `Cc1cc(S(N)(=O)=O)ccc1NC(=O)COc1ccc(Cl)cc1C(=O)c1cc(Cl)cc(Br)c1`, the IC50 was 13 nM in assay [1], 6.9 nM in assay [2] and 6.1 nM in assay [3].

Turning to `Cc1nc(S(N)(=O)=O)ccc1NC(=O)COc1ccc(Cl)cc1C(=O)c1cc(Cl)cc(C#N)c1`, the IC50 in assay [1] turned out to be 7 nM; in assay [2], 3 nM; in assay [3], 3 nM.

Regarding `Cc1ccnc2c1NC(=O)c1cccnc1N2C1CC1` [NEVIRAPINE], the half-inhibitory concentration (IC50) was 8200 nM in assay [1], 10300 nM in assay [2] and 5800 nM in assay [3].

Turning to `Cc1cc(NC(=O)CCN2CCOCC2)ccc1NC(=O)COc1ccc(Cl)cc1C(=O)c1cc(F)cc(F)c1`, the 50% inhibitory concentration (IC50) was 5 nM in assay [4] and 9 nM in assay [3].

Consider `Cc1cc(NCCCn2ccnc2)ccc1NC(=O)COc1ccc(Cl)cc1C(=O)c1cc(F)cc(F)c1`, for which the IC50 in assay [4] was found to be 37 nM; in assay [3] it was 158 nM.

On to `Cc1cc(OCCCNC(N)=O)ccc1NC(=O)COc1ccc(Cl)cc1C(=O)c1cc(F)cc(C(F)(F)F)c1`, for which the half-inhibitory concentration (IC50) was 6 nM in assay [4], 4 nM in assay [5], 10 nM in assay [2] and 4 nM in assay [3].

With `Cc1cc(Cl)cc(C(=O)c2cc(Cl)ccc2OCC(=O)Nc2ccc(S(N)(=O)=O)cc2C)c1`, the results for the IC50 in assay [1], in assay [2] and in assay [3] were 9.4 nM, 3.3 nM and 3.6 nM, respectively.

As for `COc1cc(OC)cc(C(=O)c2cc(Cl)ccc2OCC(=O)Nc2ccc(S(N)(=O)=O)cc2C)c1`, the values for the IC50 in assay [1], in assay [2] and in assay [3] were 500 nM, 13 nM and 370 nM, respectively.

For `COc1ccc(NC(=O)COc2ccc(Cl)cc2C(=O)c2cc(F)cc(F)c2)cn1`, the midpoint of inhibition in assay [3], the IC50, lay at 72 nM.

For `Cc1cc(S(N)(=O)=O)ccc1NC(=O)COc1ccc(Cl)cc1C(=O)c1cc(Br)cc(C(F)(F)F)c1`, the IC50 in assay [1] was determined as 18 nM; in assay [2], 290 nM; in assay [3] it was 93 nM.

For the compound `O=C1Nc2ccc(Cl)cc2C(C#CC2CC2)(C(F)(F)F)O1` (single isomer, unassigned) [EFAVIRENZ], the values for the 50% inhibitory concentration (IC50) in assay [1], in assay [2] and in assay [3] were 1.8 nM, 1.6 nM and 25 nM, respectively.

As to `Cc1cc(S(N)(=O)=O)ccc1NC(=O)COc1ccc(Cl)cc1C(=O)c1cc(F)cc(C(F)(F)F)c1`, the concentration for half-maximal inhibition (IC50) in assay [4] was 1 nM; in assay [5], 1.4 nM; in assay [1], 10.5 nM; in assay [2], 2.9 nM; in assay [3], 2 nM.

For `Cc1cc(N2CC[S+]([O-])CC2)ccc1NC(=O)COc1ccc(Cl)cc1C(=O)c1ccccc1`, the IC50 was 1400 nM in assay [1], 150 nM in assay [2] and 100 nM in assay [3].

As to `Cc1cc(S(=O)(=O)N(C)C)ccc1NC(=O)COc1ccc(Cl)cc1C(=O)c1cc(F)cc(C(F)(F)F)c1`, the figures for the IC50 in assay [4], in assay [5] and in assay [3] were 10 nM, 8 nM and 6 nM, respectively.

Take `Cc1cc(S(N)(=O)=O)ccc1NC(=O)COc1ccc(Cl)cc1C(=O)c1cc(Cl)cc(C#N)c1`: the half-inhibitory concentration (IC50) in assay [1] amounted to 3.4 nM; in assay [2] it was 0.7 nM; in assay [3] it was 1 nM.

As to `Cc1ccccc1NC(=O)COc1ccc(Cl)cc1C(=O)c1cc(F)cc(F)c1`, the IC50 in assay [4] stood at 25 nM; in assay [5], 8 nM; in assay [2] it was 25 nM; in assay [3] it was 38 nM.

As for `Cc1cc(N2CC[S+]([O-])CC2)ccc1NC(=O)COc1ccc(Cl)cc1C(=O)c1ccc(C#N)cc1`, the values for the IC50 in assay [1], in assay [2] and in assay [3] were 1400 nM, 355 nM and 44 nM, respectively.

Turning to `Cc1cc(C#N)cc(C(=O)c2cc(Cl)ccc2OCC(=O)Nc2ccc(S(N)(=O)=O)cc2C)c1`, the IC50 amounted to 1.4 nM in assay [1], 1.9 nM in assay [2] and 0.9 nM in assay [3].

Regarding `CNS(=O)(=O)c1ccc(NC(=O)COc2ccc(Cl)cc2C(=O)c2cc(F)cc(C(F)(F)F)c2)c(C)c1`, the IC50 in assay [4] came out at 8 nM; in assay [5], 3 nM; in assay [3], 2 nM.
